Calls of active or inactive are those of the source. The rule behind the calls is not given here.
How the values were obtained:
[1] = molecular target: T1, Protein deacetylase HDAC6 (Homo sapiens) (UniProt Q9UBN7); experiment: Inhibition of recombinant full length HDAC6 (unknown origin) using Ac-peptide-AMC as substrate at 100 nM after 1 hr by fluorescence assay relative to control
T1 sequence (whole entry): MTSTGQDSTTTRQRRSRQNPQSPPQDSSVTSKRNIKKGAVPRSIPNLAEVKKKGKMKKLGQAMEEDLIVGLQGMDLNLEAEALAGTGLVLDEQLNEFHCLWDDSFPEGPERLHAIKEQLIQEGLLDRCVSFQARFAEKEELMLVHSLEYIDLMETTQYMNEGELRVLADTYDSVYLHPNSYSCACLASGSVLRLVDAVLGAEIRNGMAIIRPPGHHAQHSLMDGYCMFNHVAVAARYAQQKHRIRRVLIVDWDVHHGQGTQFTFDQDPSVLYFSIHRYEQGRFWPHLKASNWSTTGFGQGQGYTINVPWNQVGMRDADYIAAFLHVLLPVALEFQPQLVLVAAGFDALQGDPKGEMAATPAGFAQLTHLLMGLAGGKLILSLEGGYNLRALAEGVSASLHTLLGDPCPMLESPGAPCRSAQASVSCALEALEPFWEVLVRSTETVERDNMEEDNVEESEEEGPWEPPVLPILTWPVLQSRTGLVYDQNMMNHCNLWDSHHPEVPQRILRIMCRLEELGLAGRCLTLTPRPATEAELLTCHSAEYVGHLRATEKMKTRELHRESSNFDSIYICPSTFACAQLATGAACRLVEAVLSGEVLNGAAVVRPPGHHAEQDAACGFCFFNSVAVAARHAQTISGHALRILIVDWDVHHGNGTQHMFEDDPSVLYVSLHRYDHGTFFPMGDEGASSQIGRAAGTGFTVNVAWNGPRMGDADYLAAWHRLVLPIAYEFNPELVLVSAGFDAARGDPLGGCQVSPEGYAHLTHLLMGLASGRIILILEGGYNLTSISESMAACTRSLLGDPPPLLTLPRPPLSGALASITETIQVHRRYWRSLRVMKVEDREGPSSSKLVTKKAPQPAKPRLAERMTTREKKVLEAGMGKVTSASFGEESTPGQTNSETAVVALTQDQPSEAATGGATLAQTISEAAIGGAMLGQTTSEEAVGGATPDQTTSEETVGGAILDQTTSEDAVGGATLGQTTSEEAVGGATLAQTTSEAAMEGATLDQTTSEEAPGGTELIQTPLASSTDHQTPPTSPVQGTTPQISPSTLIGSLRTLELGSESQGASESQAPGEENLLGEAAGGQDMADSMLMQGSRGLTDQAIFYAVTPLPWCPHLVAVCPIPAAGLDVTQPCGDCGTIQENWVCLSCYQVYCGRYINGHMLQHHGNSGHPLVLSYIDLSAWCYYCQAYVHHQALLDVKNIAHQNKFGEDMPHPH
Procedure, shortened: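 Full-length recombinant HDAC1 or HDAC6 was incubated with compound, trypsin and Ac-peptide-AMC substrate for 1 h at room temperature. Fluorescence was read at ex 355/em 460 nm. Inhibition was calculated against the DMSO vehicle control.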

HepG2 = experiment: Antiproliferative activity against human HepG2 cells after 72 hrs by MTT assay; type: functional, cell-based; conditions: HepG2, 72 h
Leukemia cell = experiment: Antiproliferative activity against human AML patient derived primary leukemia cells after 72 hrs by MTT assay; type: functional, cell-based
[2] = molecular target: Histone deacetylase 1/2/3 (Homo sapiens) (UniProt Q13547+O15379+Q92769); experiment: Inhibition of HDAC1/2/3 in human MM1S cells assessed as increase in H3 acetylation after 6 hrs by Western blot analysis; type: cell-based
JeKo-1 [3] = experiment: Cell cycle arrest in human JeKo1 cells assessed as accumulation at G1 phase at 10 nM after 24 hrs by propidium iodide staining based flow cytometric analysis (reference value: 63.16 %); type: functional
JeKo-1 [4] = experiment: Cell cycle arrest in human JeKo1 cells assessed as accumulation at G2/M phase at 1000 nM after 24 hrs by propidium iodide staining based flow cytometric analysis (reference value: 10.71 %); type: functional
JeKo-1 [5] = experiment: Induction of apoptosis in human JeKo1 cells assessed as necrotic cells at 100 nM after 48 hrs by annexin V-FITC/propidium iodide staining-based flow cytometric method (reference value: 2.03 %); type: functional
Procedure, shortened: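 Jeko-1 cells were grown in RPMI-1640 with 10% FBS at 37 °C under 5% CO2. They were exposed to 0, 10, 100 or 1000 nM for 48 h, then apoptosis induction was analysed.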

[6] = Cmax in Sprague-Dawley rat at 5 mg/kg, iv measured upto 24 hrs by LC-MS/MS analysis; type: ADME, organism-based; design: dose 5 mg/kg, route intravenous; conditions: in vivo
Procedure, shortened: (§1)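 SD rats (200-250 g), six per time point, given 5 mg/kg as a tail-vein bolus or orally. Blood was taken by cardiac puncture before dosing and at 5, 15, 30, 45 min and 1, 2, 4, 6, 8, 10, 12 and 24 h. Plasma was spun at 4000 g for 15 min at 4 °C and stored at -80 °C. Analysis was LC-MS/MS with multiple-reaction monitoring, followed by noncompartmental analysis.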

[7] = Clearance in Sprague-Dawley rat at 5 mg/kg, po measured upto 24 hrs by LC-MS/MS analysis; type: ADME, organism-based; conditions: in vivo; procedure, shortened: as §1
Daudi [8] = experiment: Antitumour activity against human Daudi cells xenografted in NOD/SCID mouse assessed as increase in acetylated H4 expression at 10 mg/kg, iv treated on day 1,3 and 5 per week by immunohistochemical analysis; type: functional, organism-based
Procedure, shortened: (§2)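 Daudi s.c. xenografts in female NOD/SCID mice (5–6 weeks) were randomized six per group at 100–200 mm3. Dosing was 10 mg/kg i.v. or 20 mg/kg p.o. in 8% HP-β-CD on days 1, 3 and 5 weekly. Tumors were collected at study end for immunohistochemistry, with comparison to the control group.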

Daudi [9] = experiment: Antitumour activity against human Daudi cells xenografted in NOD/SCID mouse assessed as increase in acetylated H4 expression at 20 mg/kg, po treated on day 1,3 and 5 per week by immunohistochemical analysis; type: functional, organism-based; procedure, shortened: as §2
Daudi [10] = experiment: Antitumour activity against human Daudi cells xenografted in NOD/SCID mouse assessed as DNA damage at 10 mg/kg, iv treated on day 1,3 and 5 per week; type: functional, organism-based; procedure, shortened: as §2
[11] = Toxicity in NOD/SCID mouse xenografted with human Daudi cells assessed as abnormal behavior at 20 mg/kg, po treated on day 1,3 and 5 per week and measured for every 2 days; type: organism-based; conditions: in vivo, 48 h
Procedure, shortened: (§3)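 Female NOD/SCID mice (5–6 weeks) bearing s.c. Daudi xenografts, six per group. Dosing was 10 mg/kg i.v. or 20 mg/kg p.o. in 8% HP-β-CD on days 1, 3 and 5 weekly. Behaviour was observed, and organ tissues were collected at sacrifice for H&E staining.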

[12] = Toxicity in NOD/SCID mouse xenografted with human Daudi cells assessed as abnormal behavior at 10 mg/kg, iv treated on day 1,3 and 5 per week and measured for every 2 days; type: organism-based; conditions: in vivo, 48 h; procedure, shortened: as §3
[13] = Toxicity in NOD/SCID mouse xenografted with human Daudi cells assessed as organ damage at 20 mg/kg, po treated on day 1,3 and 5 per week and measured for every 2 days by H and E staining based assay; type: organism-based; conditions: in vivo, 48 h; procedure, shortened: as §3

inhibition [1]: 71% | IC50 (HepG2): 13 nM | IC50 (Leukemia cell): 21.2 to 61.1 nM | inhibition [2]: Dose-dependent effect | Cmax [6]: 955 ng/mL | CL/F [7]: 372 mL/min/kg
Structure (SMILES): Cc1ccc(CN2CCC(c3noc(CN(C)c4ncc(C(=O)NO)cn4)n3)CC2)cc1
Activity (JeKo-1 [3]): 66.88% | Activity (JeKo-1 [4]): 4.32% | Activity (JeKo-1 [5]): 0.061% | Activity (Daudi [8]): Active | Activity (Daudi [9]): Active | Activity (Daudi [10]): Active | Activity [11]: Non-Toxic | Activity [12]: Non-Toxic | Activity [13]: Non-Toxic

— ChEMBL document CHEMBL4364248, “Discovery of 1,2,4-oxadiazole-Containing hydroxamic acid derivatives as histone deacetylase inhibitors potential application in cancer therapy” (Eur J Med Chem, 2019)
